Shown is part of a subset that was picked to be rich in hits.
L major viab: Leishmania major promastigote growth inhibition | Leishmania major promastigotes, resazurin fluorescence viability | inhibition, % at 10 µM | hit rate 9% among 200,000; in the data active = inhibition above about 50%;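 also: promastigotes grown with compound for 44 hours at 28 °C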
T cruzi inh: blocks replication of Trypanosoma cruzi; T. cruzi beta-gal in NIH3T3, luminescence, 90 h; inhibition, % (concentration not given with the values); hit rate 1.4% among 300,000; AID 1885;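 active = mean inhibition across valid replicates above about 55%, limit read from the data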;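 also: signal also drops with host cell toxicity which is not excluded here; 0% = plate median of DMSO wells and 100% = zero luminescence signal; higher percent means less beta-gal luminescence so fewer parasites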
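Material: NIH/3T3 host cells with β-galactosidase reporter T. cruzi; Input: 5,000 host fibroblasts per well; Medium: DMEM, 2% fetal bovine serum; Compound: 50 nL DMSO compound solution per well; Schedule: 3 h host attachment, then at least 90 h co-culture; Detection: luminescent β-galactosidase signal after 60 min lysis.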
Lipid droplet: modulators of hepatic lipid droplet formation; AML12 mouse hepatocytes, oleate lipid droplets, BODIPY imaging; inhibition, % at 6.5 µM; hit rate 0.4% among 240,000; AID 1656;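 active = lipid droplet intensity inhibited by at least 50%, with more than 500 cells counted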
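System: AML12 hepatocytes (mouse). Probe or stimulus: oleic acid at 100 µM to induce lipid droplet formation. Times: overnight treatment with compound plus oleate. Detection: Image-based BODIPY and DAPI two-channel analysis. Evaluation: percent inhibition of filter-corrected integrated lipid droplet intensity per well.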
DTT redox prof: compounds producing H2O2 with reducing agent – biochemical, NIH compound library profiling, artefact control for MLSCN library redox annotation, primary screen. activation, % at 10 µM. DTT-dependent redox cycling H2O2, phenol red/HRP absorbance; 100% = 100 µM peroxide control, 0% = buffer. AID 878. hit rate 0.03% among 200,000;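 active = activation of at least 50% relative to the plate's high and low controls in the primary single-dose screen; inactive = activation below 50%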;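 also: compound incubated with DTT at 0.8 mM final as the reducing agent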
MPTP inh: inhibitors of mitochondrial permeability transition pore; isolated mouse mitochondria, Ca2+ swelling absorbance, 30 min; inhibition, % at 10 µM; hit rate 1.4% among 360,000;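 active = inhibition of 50% or more, scaled per plate between neutral and stimulator controls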;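 also: 0% = DMSO wells given calcium and 100% = 1 mM EGTA wells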
Rh123 counter: membrane potential counter-screen of mitochondrial pore inhibitors; hit rate 78% among 5,000; inhibition, % at 10 µM; shares compounds with MPTP inh; isolated mitochondria, Rhodamine 123 fluorescence; in the data active = inhibition above about 22%;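 also: 0% = DMSO vehicle and 100% = positive control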
MPTP swell DR: dose response confirmation of mitochondrial permeability transition pore inhibitors; shares compounds with MPTP inh; hit rate 58% among 780; isolated mitochondria swelling, absorbance; IC50, µM; in the data active = IC50 below about 20 µM
MPTP counter DR: counter-screen for mitochondrial permeability transition pore inhibitors, dose response; isolated mitochondria counterscreen, fluorescence read-out; hit rate 49% among 780; shares compounds with MPTP inh; IC50, µM; AID 651564; in the data active = IC50 below about 80 µM
* marks the source's active call; other numbers are inactive results; i = inactive; ? = inconclusive; . = not tested or not shown.

SMILES | L major viab | T cruzi inh | Lipid droplet | DTT redox prof | MPTP inh | Rh123 counter | others
C[C@H]1c2cccc(O)c2C(O)=C2C(=O)[C@]3(O)C(O)=C(C(N)=O)C(=O)[C@@H](N(C)C)C3[C@@H](O)C21 (stereo partly drawn) | . | -13 | . | . | 86* | 4
O=C(Nc1ccc(S(=O)(=O)NCc2ccccc2)cc1)C1CCCCC1 | . | -7 | 1 | . | 2 | .
CCOC(=O)C1(CC2CCCCO2)CCN(C(=O)Nc2ccc(C(=O)OC)cc2)CC1 (stereo not drawn) | 3 | -2 | -25 | -1 | 56* | 61*
O=C(CCNc1cccc(F)c1)c1cc2ccccc2o1 | 20 | 22 | 11 | 7 | -1 | .
CC1CCCC(C)N1C(=O)COC(=O)c1ccc2ccccc2n1 (stereo not drawn) | . | . | . | . | -2 | .
Cc1cccc2sc(NNC(=O)c3cc(-c4cccs4)nc4ccccc34)nc12 | -8 | 17 | -30 | 2 | 68* | 87*
CCCCC1(c2ccc(F)cc2)NC(=O)N(CC(=O)N2CCN(C(=O)c3ccco3)CC2)C1=O (stereo not drawn) | . | 0 | -7 | . | -1 | .
Cc1ccc(C)c(S(=O)(=O)N2CCCOC2CNC(=O)C(=O)NCc2ccc3c(c2)OCO3)c1 (stereo not drawn) | . | 10 | 4 | . | 1 | .
O=C(Nc1ccc2c(c1)OCO2)c1cnn2c(C(F)(F)F)cc(-c3ccco3)nc12 | 16 | . | . | 0 | -2 | .
O=C(N/N=C/c1cc([N+](=O)[O-])ccc1O)C12CC3CC(CC(C3)C1)C2 | 97* | 15 | 8 | 0 | 78* | 54*
CCOC(=O)c1ccc(NC(=O)Nc2ccc3c(c2)OCCO3)cc1 | 1 | 17 | -13 | 1 | 74* | 78*
O=C(COc1ccc2ccccc2c1)Nc1cccc(C(=O)Nc2ccccc2C(=O)O)c1 | 7 | -15 | -8 | -1 | 79* | 57*
CCN(CC)c1ccc(-c2sc(Nc3ccccc3)n[n+]2-c2ccc(F)cc2)cc1 | . | 29 | 0 | . | 61* | 102*
COc1cccc(N2CCN(c3ncnc4c3[nH]c3ccc(F)cc34)CC2C)c1 (stereo not drawn) | 100* | ? | . | 3 | 100* | 93*
Cc1ccc(NC(=O)c2ccccc2NC(=O)Cc2ccccc2)cc1 | 8 | 9 | 3 | 0 | 1 | .
CC1(C(=O)Nc2ccc3c(c2)OCO3)CCN1C(=O)Cc1ccc(-c2ccccc2)cc1 (stereo not drawn) | . | . | . | . | 74* | 96*
CCN1/C(=C/c2ccc3cc(C)ccc3[n+]2CC)Sc2cc(C)c(C)cc21 | 100* | . | -115 | 0 | 106* | 93*
CC(C)(CO)NC(=S)NCc1ccco1 | . | -14 | -10 | . | 1 | .
CCOC(=O)Cn1c(=N)n(CCOc2cccc(C)c2)c2ccccc21 | -3 | . | -3 | 2 | 88* | 0 | MPTP swell DR=5.3*;MPTP counter DR=57*
O=C(CSc1ncnc2c1sc1ccccc12)Nc1ccc(Br)cc1 | 60* | -5 | 10 | -1 | 54* | 37*
O=C(C1=C[C@H](c2csc3ccccc23)C[C@H](OCc2ccc(CO)cc2)O1)N1CCOCC1 | 5 | 12 | 2 | 1 | -2 | .
COc1ccc(NS(=O)(=O)c2ccc(N3CCOCC3)c(N)c2)cc1 | . | . | . | . | 86* | 96*
N#Cc1cc(C(=O)c2cc(Br)ccc2O)cn(C2CCCCC2)c1=O | 33 | 0 | . | 2 | 94* | 82*
Cc1ccc(CC(=O)Nc2ccncc2)cc1 | 13 | -29 | -31 | 0 | 84* | 36*
COc1ccc(OCC(=O)OC(C)CN2CCCCC2)cc1 (stereo not drawn) | . | -5 | -14 | . | 1 | .
SMILES | L major viab | T cruzi inh | Lipid droplet | DTT redox prof | MPTP inh | Rh123 counter | others
Cc1ccc(NS(=O)(=O)c2sc3ccc(Cl)cc3c2C)cc1 | . | -30 | -8 | . | 66* | 63*
N#CC1=C(N)SC(N)=C(C#N)C1Cc1ccccc1 | 55* | -2 | . | -1 | 77* | 73*
COc1ccccc1OC(=O)Nc1ccc(Cl)cc1 | . | -2 | . | . | 58* | 75*
Cn1c(=O)c2nc(NCc3ccccc3)cnc2n(C)c1=O | 1 | -8 | . | 3 | 0 | .
CC1CC(=O)Nc2ccccc2N1C(=O)CSc1nnnn1C(C)C (stereo not drawn) | . | . | . | . | 0 | .
O=C(CCc1ccccc1)Nc1cc(Cl)ccc1O | 78* | -6 | -8 | 0 | 68* | 81*
O=C(NCc1ccc(F)cc1)Nc1cccc(Cl)c1 | 2 | 20 | 0 | -1 | 85* | 93*
COc1ccc(-n2c(SCC(=O)Nc3ccc(Br)cc3)nc(O)cc2=O)cc1 | . | -18 | -1 | . | 3 | .
O=C(Cn1cc2c(n1)CCCC2)NC1CCCCCC1 | -5 | -2 | -21 | 0 | -1 | .
CCCCc1ccc(NC(=S)NCc2ccc(OC)cc2)cc1 | 16 | 47 | . | 0 | 57* | 75*
CC(=O)N1c2ccccc2N=C(c2ccc3c(c2)OCO3)C1C(=O)NCc1ccccc1 (stereo not drawn) | . | . | . | . | 0 | .
Cc1csc(NC(=O)Nc2cccc(Cl)c2)n1 | 8 | 7 | 3 | 2 | 92* | 75*
Cc1cccc(C(=O)NCCc2ccccc2)c1 | . | -3 | . | . | -1 | .
Cc1ccc(NC(=O)C2(C)CCN2CCc2ccccc2)cc1 (stereo not drawn) | . | . | . | . | -1 | .
COc1c(Br)cc(C(N)=O)cc1OCc1ccccc1 | 49 | -8 | -12 | -1 | 0 | .
COc1ccc2sc(N(CCCN(C)C)C(=O)c3ccc(S(=O)(=O)N4CCc5ccccc5C4)cc3)nc2c1 | . | 57* | . | . | 86* | -19
CCCOc1ncnc2c1[nH]c1ccc(OC)cc12 | . | 0 | -15 | . | 4 | .
Cc1ccc(OCC(=O)NCc2n[nH]c(=O)c3ccccc23)cc1 | . | 5 | . | . | -2 | .
CCOC(=O)/C(=C\Nc1ccccc1C(F)(F)F)Sc1ncc(C(F)(F)F)cc1Cl | 3 | 6 | -32 | 0 | 95* | 1 | MPTP swell DR=i;MPTP counter DR=>80
Cc1nc(/C(N)=N/OC(=O)Cc2ccccc2)no1 | -4 | -3 | 6 | -1 | -1 | .
O=C(Nc1ccc(Cl)cc1)Nc1nc(-c2ccccc2)cs1 | 9 | 14 | 7 | 0 | 94* | 92*
CCOc1ncccc1C(=O)NCc1ccc(OC)cc1 | -5 | -13 | 12 | 2 | 4 | .
